Source: ChEMBL document CHEMBL2040777, “N-Aryl-N'-(chroman-4-yl)ureas and thioureas display in vitro anticancer activity and selectivity on apoptosis-resistant glioblastoma cells: screening, synthesis of simplified derivatives, and structure-activity relationship analysis” (Eur J Med Chem, 2012)
The source made the active and inactive calls. The calls are words filed in the database; no cut-off is given here.

Columns and labels:
[1] = Growth inhibition of human U373 cells after 72 hrs by MTT assay; type: functional, cell-based, U-373MG ATCC; settings: U373 MG
Method in brief: (§1)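 Glioma lines were grown in RPMI with 10% heat-inactivated FCS, 4 mM glutamine, gentamicin and penicillin-streptomycin. Cells were plated for 24 h at 10,000–40,000 cells/mL, then exposed to compound for 72 h. MTT reduction to formazan was read at 570 nm (reference 630 nm). Six replicates were run.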

[2] = Cell cycle arrest in human U373 cells assessed as accumulation at G0/G1 phase at 30 to 100 uM after 24 hrs by propidium iodide staining-based flow cytometric analysis; type: functional; settings: U-373MG ATCC
T98G [3] = assay: Growth inhibition of human T98G cells after 72 hrs by MTT assay; type: functional, cell-based; method in brief: as §1
[4] = Growth inhibition of human Hs683 cells after 72 hrs by MTT assay; type: functional, cell-based; settings: Hs 683, 72 h; method in brief: as §1
B16-F10 = assay: Growth inhibition of mouse B16F10 cells after 72 hrs by MTT assay; type: functional, cell-based; settings: B16-F10, 72 h
[5] = Selectivity index, ratio of IC50 for mouse astrocytes to IC50 for human U373 cells; design: species or system U-373MG ATCC
T98G [6] = assay: Selectivity index, ratio of IC50 for mouse astrocytes to IC50 for human T98G cells
Hs 683 = assay: Selectivity index, ratio of IC50 for mouse astrocytes to IC50 for human Hs683 cells
U-373MG ATCC [7] = assay: Induction of apoptosis in human U373 cells assessed as increase in subG1 cell population at 3 to 10 uM after 24 hrs by flow cytometric analysis; type: functional, cell-based
[8] = Cell cycle arrest in human U373 cells assessed as accumulation at G0/G1 phase at 3 to 10 uM after 24 hrs by propidium iodide staining-based flow cytometric analysis; type: functional; settings: U-373MG ATCC
[9] = Cell cycle arrest in human U373 cells assessed as accumulation at G0/G1 phase at 10 to 30 uM after 24 hrs by propidium iodide staining-based flow cytometric analysis; type: functional; settings: U-373MG ATCC
[10] = Cytostatic activity against human U373 cells assessed as global growth ratio by measuring number of cells counted in the last and the first frame of study at 20 uM by quantitative videomicroscopic analysis; type: functional, U-373MG ATCC
Method in brief: (§2)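 U373 cells were cultured in 25 cm² flasks and filmed by computer-assisted phase-contrast time-lapse for 72 h, one image every 4 min. Growth level was the cell count in the last frame divided by the first. Global growth ratio was treated growth level over control growth level. Compounds were tested at 20 µM.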

U-373MG ATCC [11] = assay: Induction of apoptosis in human U373 cells assessed as increase in subG1 cell population at 10 to 30 uM after 24 hrs by flow cytometric analysis; type: functional, cell-based
[12] = Growth inhibition of human U373 cells assessed as global growth ratio after 72 hrs by quantitative videomicroscopic analysis relative to untreated control; type: functional, U-373MG ATCC; settings: U373 MG; method in brief: as §2

Row | Compound | IC50 (B16-F10) [µM] | IC50 [1] [µM] | Activity [2] | IC50 (T98G [3]) [µM] | IC50 [4] [µM] | Ratio IC50 [5] | Ratio IC50 (T98G [6]) | Ratio IC50 (Hs 683) | Activity (U-373MG ATCC [7]) | Activity [8] | Activity [9] | Ratio [10] | Activity (U-373MG ATCC [11]) | IC80 [12] [µM]
1 | CC(N/C(=N\C#N)Nc1ccncc1)C(C)(C)C (stereo not given) [PINACIDIL ANHYDROUS] | – | > 100 | inactive | – | – | – | – | – | – | – | – | – | – | –
2 | CC1(C)CC(NC(=S)Nc2cccc(C#N)c2)c2cc(Br)ccc2O1 (stereo not given) | 7 | 6 | – | 9 | 4 | <5 | <5 | <5 | – | – | – | – | – | –
3 | CC1(C)CC(NC(=S)Nc2ccc(Cl)cc2)c2cc(Br)ccc2O1 (stereo not given) | 7 | 7 | – | 22 | 9 | 2 | 2 | 2 | inactive | Active | – | – | – | –
4 | CC1(C)CC(NC(=O)Nc2ccccc2Cl)c2cc(Br)ccc2O1 (stereo not given) | 22 | 19 | – | 11 | 22 | >10 | >10 | >10 | – | – | Active | 0.2 | inactive | 20
5 | CC1(C)CC(NC(=S)Nc2cccc(Cl)c2)c2cc(Br)ccc2O1 (stereo not given) | 7 | 8 | – | 9 | 8 | <2 | <2 | <2 | – | – | – | – | – | –
6 | CC1(C)CC(NC(=S)Nc2cccc([N+](=O)[O-])c2)c2cc(Cl)ccc2O1 (stereo not given) | 6 | 3 | – | 4 | 3 | 3 | 3 | 3 | inactive | Active | – | – | – | –

Further lines, with some results ahead:

Row | IC50 (B16-F10) [µM] | Compound | IC50 [1] [µM] | Activity [2] | IC50 (T98G [3]) [µM] | IC50 [4] [µM] | Ratio IC50 [5] | Ratio IC50 (T98G [6]) | Ratio IC50 (Hs 683) | Activity (U-373MG ATCC [7]) | Activity [8] | Activity [9] | Ratio [10] | Activity (U-373MG ATCC [11]) | IC80 [12] [µM]
7 | 4 | CC1(C)CC(NC(=S)Nc2ccc([N+](=O)[O-])cc2)c2cc(F)ccc2O1 (stereo not given) | 3 | – | 5 | 3 | 5 | 5 | 5 | inactive | Active | – | – | – | –
8 | 3 | CC1(C)CC(NC(=S)Nc2ccc([N+](=O)[O-])cc2)c2cc(Cl)ccc2O1 (stereo not given) | 3 | – | 4 | 2 | 2 | 2 | 2 | inactive | Active | – | – | – | –
9 | 5 | CC1(C)CC(NC(=S)Nc2cccc([N+](=O)[O-])c2)c2cc(Br)ccc2O1 (stereo not given) | 4 | – | 4 | 3 | 2 | 2 | 2 | – | – | – | – | – | –
